Experimental data: ChEMBL document CHEMBL1134527, “Discovery of novel mesangial cell proliferation inhibitors using a three-dimensional database searching method” (2001)

Assays:
Type in all cases: functional
RPTEC [1] = assay: Compound was evaluated for the renal proximal tubular epithelial cell (RPTEC) proliferation assay using RPTEC''s at a dose of 0.1 uM; conditions: Homo sapiens
How it was run: (§1)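 Human renal proximal tubular epithelial cells handled as in the mesangial assay: plated 2 × 10⁴ cells/well for 3 days, serum-starved 4 days. Then 18 h in DMEM + 2% FBS with compound and 1 μCi/mL [³H]thymidine. TCA-precipitable counts measured; four wells per concentration. % inhibition = (control − sample)/(control − blank).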

[2] = Compound was tested for the in vitro MC proliferation Inhibitory activity at a dose of 0.1 uM against normal human mesangial cells
How it was run: (§2)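 Normal human glomerular mesangial cells grown in MCDB131 with 5% FBS, amphotericin B and gentamycin. Plated at 2 × 10⁴ cells/well for 3 days, then serum-free 4 days. Exposed to compound in DMEM + 2% FBS for 18 h with 1 μCi/mL [³H]thymidine. TCA-insoluble counts read; four wells per concentration. Inhibition % = (control − sample)/(control − DMEM blank).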

[3] = Compound was tested for the in vitro MC proliferation Inhibitory activity at a dose of 10 uM against normal human mesangial cells
How it was run: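 Normal human glomerular mesangial cells kept in MCDB131 with amphotericin B, gentamycin and 5% FBS. Seeded 2 × 10⁴ cells/well, grown 3 days, serum-starved 4 days. Then given compound in DMEM + 2% FBS for 18 h with 1 μCi/mL [³H]thymidine. TCA-insoluble counts read by scintillation, four wells per concentration. Inhibition % = (control − sample)/(control − blank), where blank is DMEM alone.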

RPTEC [4] = assay: Compound was evaluated for the renal proximal tubular epithelial cell (RPTEC) proliferation assay using RPTEC's at a dose of 10 uM; conditions: Homo sapiens
How it was run: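 Human renal proximal tubular epithelial cells, run by the same [³H]thymidine method as the mesangial assay. Compound added in DMEM + 2% FBS for 18 h after serum-free pre-incubation. DNA synthesis taken as TCA-insoluble counts, four wells per concentration. Inhibition % = (control − sample)/(control − blank), where blank is DMEM alone.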

RPTEC [5] = assay: Compound was evaluated for the renal proximal tubular epithelial cell ( RPTEC) proliferation assay using RPTEC''s at a dose of 1 uM; conditions: Homo sapiens; how it was run: as §1
[6] = Compound was tested for the in vitro MC proliferation Inhibitory activity at a dose of 1 uM against normal human mesangial cells; how it was run: as §2

Compound | inhibition at 0.1 µM (RPTEC [1]) [%] | inhibition at 0.1 µM [2] [%] | inhibition at 10 µM [3] [%] | inhibition at 10 µM (RPTEC [4]) [%] | inhibition at 1 µM (RPTEC [5]) [%] | inhibition at 1 µM [6] [%]
Cc1c(Cc2c(Cl)cccc2Cl)c(=O)oc2cc(OCC(=O)OCC(=O)c3ccccc3)ccc12 | 35 | 49 | 66 | 31 | 24 | 60
CCOP(=O)(Cc1ccc(C(=O)Nc2nc3c(OC)cc(OC)cc3s2)cc1)OCC | 33 | 59 | 108 | 103 | 39 | 59
CCOC(=O)c1cc(NC(=O)NC(=O)c2c(Cl)cccc2Cl)ccc1Oc1cncc(Cl)c1 | -1 | 90 | 112 | 96 | 32 | 105
CO/C(O)=C(/C=N/c1ccc(Oc2ccccc2OC(C)C)nc1)NC(=O)c1ccccc1 | 2 | 68 | 82 | 8 | 12 | 73
Cc1c(Cc2c(Cl)cccc2Cl)c(=O)oc2cc(OCC(=O)OCC(=O)c3ccc(Cl)cc3)ccc12 | 16 | 72 | 80 | 21 | 6 | 74
CCOP(=O)(Cc1ccc(C(=O)Nc2cc(-c3ccc(Cl)cc3)no2)cc1)OCC | 30 | 69 | 94 | 99 | 88 | 91
CCOP(=O)(Cc1ccc(C(=O)Nc2ccccn2)cc1)OCC | 23 | 62 | 68 | 60 | 32 | 65
CCOP(=O)(Cc1ccc(C(=O)Nc2nc(-c3ccccc3)ns2)cc1)OCC | 33 | 62 | 108 | 96 | 61 | 85
CCOP(=O)(Cc1ccc(C(=O)Nc2ccc(Br)cc2C#N)cc1)OCC [IBROLIPIM] | – | – | 56 | 77 | – | –
